pEC50: −log10 of the molar value. Converted amounts (≈) assume the structure as drawn.
Tested on: not listed separately
Experiment: Aqueous solubility of the compound in 0.01 M HCl at pH 2 after 4 hrs by HPLC-UV analysis
Assay type: physicochemical
Settings: not given
In short: (§1)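 Aqueous solubility measured by HPLC at pH 2.0 and at pH 7.4.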

| solubility at 4 h [µg/mL] | SMILES |
| --- | --- |
| 89.6 (≈ 204 µM) | Cc1cc(/C=C/C#N)cc(C)c1Oc1cc(Nc2ccc(C#N)cc2)c(N)cc1C(=O)NN |
| 57.6 (≈ 115 µM) | Cc1cc(/C=C/C#N)cc(C)c1Oc1cc(Nc2ccc(C#N)cc2)c(N)cc1C(=O)N1CC(F)(F)C1 |

Tested on: not listed separately
Experiment: (§2) Half life in human liver S9 fractions at 1 uM measured pretreated up to 45 mins followed by NADPH addition by LC/MS/MS analysis
Assay type: ADME, tissue-based
Settings: liver S9 fraction
In short: (§3)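 Remaining parent was quantified by LC/MS/MS at several time points to give t1/2 (min). Data from at least two experiments in parallel.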

| half-life at 1 µM [h] | SMILES |
| --- | --- |
| 0.233 | Cc1cc(/C=C/C#N)cc(C)c1Oc1cc(Nc2ccc(C#N)cc2)c(N)cc1C(=O)N1CC(F)(F)C1 |

Tested on: Liver
Experiment: as §2
Assay type: ADME, tissue-based
Settings: s9, 1 µM
In short: as §3

| t1/2 [h] | SMILES |
| --- | --- |
| 0.65 | Cc1cc(/C=C/C#N)cc(C)c1Oc1cc(Nc2ccc(C#N)cc2)c(N)cc1C(=O)NN |
| 1.8 | Cc1cc(/C=C/C#N)cc(C)c1Oc1cc(Nc2ccc(C#N)cc2)c(N)cc1C(N)=O |

| SMILES | t1/2 [h] |
| --- | --- |
| Cc1cc(/C=C/C#N)cc(C)c1Nc1ccnc(Nc2ccc(C#N)cc2)n1 [RILPIVIRINE] | 1.7 |

Tested on: not listed separately
Experiment: Aqueous solubility of the compound in phosphate buffer at pH 7.4 after 4 hrs by HPLC-UV analysis
Assay type: physicochemical
Settings: not given
In short: as §1

| solubility at 4 h [µg/mL] | SMILES |
| --- | --- |
| 2.4 (≈ 5.47 µM) | Cc1cc(/C=C/C#N)cc(C)c1Oc1cc(Nc2ccc(C#N)cc2)c(N)cc1C(=O)NN |
| 6.59 (≈ 13.2 µM) | Cc1cc(/C=C/C#N)cc(C)c1Oc1cc(Nc2ccc(C#N)cc2)c(N)cc1C(=O)N1CC(F)(F)C1 |

Tested on: not listed separately
Experiment: Inhibition of wild-type HIV-1 3B reverse transcriptase infected in human MT4 cells assessed as reduction in virus-induced cytopathic effect after 5 days by MTT assay
Assay type: cell-based
Settings: Human immunodeficiency virus 1, 3B, MT4, 120 h

| SMILES | pEC50 |
| --- | --- |
| Cc1cc(C#N)cc(C)c1Oc1nc(Nc2ccc(C#N)cc2)nc(N)c1Br [ETRAVIRINE] | < 8.82 |

Tested on: not listed separately
Experiment: (§4) Cytotoxicity against human TZM-bl cells infected with HIV1 NL4-3
Assay type: cell-based
Settings: TZM-bl cells infected with HIV1 NL4-3

| SMILES | CC50 [nM] |
| --- | --- |
| Cc1cc(/C=C/C#N)cc(C)c1Oc1cc(Nc2ccc(C#N)cc2)c(N)cc1C(=O)N1CC(F)(F)C1 | > 200 |

Tested on: TZM
Experiment: as §4
Assay type: cell-based
Settings: tzm

| SMILES | CC50 [nM] |
| --- | --- |
| Cc1cc(/C=C/C#N)cc(C)c1Oc1cc(Nc2ccc(C#N)cc2)c(N)cc1C(=O)NN | > 228 |
| Cc1cc(/C=C/C#N)cc(C)c1Nc1ccnc(Nc2ccc(C#N)cc2)n1 [RILPIVIRINE] | > 273 |

Tested on: not listed separately
Experiment: (§5) Half life in human liver microsomes at 1 uM pretreated up to 45 mins followed by NADPH addition by LC/MS/MS analysis
Assay type: ADME, microsome
Settings: liver microsomes
In short: as §3

| half-life at 1 µM [h] | SMILES |
| --- | --- |
| 0.233 | Cc1cc(/C=C/C#N)cc(C)c1Oc1cc(Nc2ccc(C#N)cc2)c(N)cc1C(=O)N1CC(F)(F)C1 |

Tested on: Liver
Experiment: as §5
Assay type: ADME, microsome
Settings: microsomes, 1 µM
In short: as §3

| t1/2 [h] | SMILES |
| --- | --- |
| 0.6 | Cc1cc(/C=C/C#N)cc(C)c1Oc1cc(Nc2ccc(C#N)cc2)c(N)cc1C(=O)NN |
| 1.5 | Cc1cc(/C=C/C#N)cc(C)c1Oc1cc(Nc2ccc(C#N)cc2)c(N)cc1C(N)=O |

| SMILES | t1/2 [h] |
| --- | --- |
| Cc1cc(/C=C/C#N)cc(C)c1Nc1ccnc(Nc2ccc(C#N)cc2)n1 [RILPIVIRINE] | 1.8 |

Tested on: not listed separately
Experiment: Octanol-water partition coefficient, log P of the compound at pH 7.4 after 24 hrs by HPLC method
Assay type: physicochemical
Settings: pH 7.4, 24 h

| logP | SMILES |
| --- | --- |
| 2.31 | Cc1cc(/C=C/C#N)cc(C)c1Oc1cc(Nc2ccc(C#N)cc2)c(N)cc1C(=O)NN |
| 3.53 | Cc1cc(/C=C/C#N)cc(C)c1Oc1cc(Nc2ccc(C#N)cc2)c(N)cc1C(N)=O |
| 3.58 | Cc1cc(/C=C/C#N)cc(C)c1Oc1cc(Nc2ccc(C#N)cc2)c(N)cc1C(=O)N1CC(F)(F)C1 |

| SMILES | logP |
| --- | --- |
| Cc1cc(/C=C/C#N)cc(C)c1Nc1ccnc(Nc2ccc(C#N)cc2)n1 [RILPIVIRINE] | > 5 |

Tested on: not listed separately
Experiment: (§6) Half life in human plasma at 10 ug/ml by LC/MS/MS analysis
Assay type: ADME, cell-free
Settings: not given

| half-life at 10 ug/ml [h] | SMILES |
| --- | --- |
| 57 | Cc1cc(/C=C/C#N)cc(C)c1Oc1cc(Nc2ccc(C#N)cc2)c(N)cc1C(=O)N1CC(F)(F)C1 |

Tested on: Plasma
Experiment: as §6
Assay type: ADME, cell-free
Settings: not given

| t1/2 [h] | SMILES |
| --- | --- |
| 8 | Cc1cc(/C=C/C#N)cc(C)c1Oc1cc(Nc2ccc(C#N)cc2)c(N)cc1C(=O)NN |
| 65 | Cc1cc(/C=C/C#N)cc(C)c1Oc1cc(Nc2ccc(C#N)cc2)c(N)cc1C(N)=O |

| SMILES | t1/2 [h] |
| --- | --- |
| Cc1cc(/C=C/C#N)cc(C)c1Nc1ccnc(Nc2ccc(C#N)cc2)n1 [RILPIVIRINE] | 92 |

Tested on: not listed separately
Experiment: Inhibition of wild type HIV1 NL4-3 reverse transcriptase infected in human TZM-b1 cells after 2 days by bright Glo-luciferase reporter gene assay
Assay type: cell-based
Settings: Human immunodeficiency virus 1, NL4-3, TZM-b1, 48 h
In short: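 Anti-HIV activity against HIV-1 NL4-3 replication in TZM-bl cells, read out by luciferase gene expression. EC50 values from at least three experiments (n = 3). Top test concentration 100 ng/mL for the newly made series.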

| pEC50 | SMILES |
| --- | --- |
| 7.94 | Cc1cc(/C=C/C#N)cc(C)c1Oc1cc(Nc2ccc(C#N)cc2)c(N)cc1C(=O)NN |
| 7.87 | Cc1cc(/C=C/C#N)cc(C)c1Oc1cc(Nc2ccc(C#N)cc2)c(N)cc1C(=O)N1CC(F)(F)C1 |

| SMILES | pEC50 |
| --- | --- |
| Cc1cc(/C=C/C#N)cc(C)c1Nc1ccnc(Nc2ccc(C#N)cc2)n1 [RILPIVIRINE] | 9.36 |

Tested on: not listed separately
Experiment: Inhibition of rilpivirine-resistant HIV1 NL4-3 reverse transcriptase E138K/M184I double mutant infected in human TZM-b1 cells after 2 days by bright Glo-luciferase reporter gene assay
Assay type: cell-based
Settings: Human immunodeficiency virus 1, NL4-3, TZM-b1, 48 h
In short: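 TZM-bl cells infected with NL4-3 variant carrying E138K or E138K+M184I RT mutations; EC50 from luciferase reporter gene expression. Test compounds up to 100 ng/mL highest concentration; at least three experiments (n = 3). Run in parallel with wild-type NL4-3 and reference drug.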

| SMILES | pEC50 |
| --- | --- |
| Cc1cc(/C=C/C#N)cc(C)c1Nc1ccnc(Nc2ccc(C#N)cc2)n1 [RILPIVIRINE] | 8.62 |
